{"source": "paper PMC6001687", "about": "(The Journal of Dermatology, 2018)", "key": {"Tyk2": {"system": "Tyk2", "conditions": "read-out: half maximal inhibitory concentration, Tyk2; cited from earlier work"}, "[1]": {"assay": "Urine pharmacokinetics after topical application, QBX1‐2 study", "format": "in vivo, human", "method_in_brief": "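Adult atopic dermatitis patients; 5 g ointment to eczematous areas twice daily for 7 days. On day 7, urine collected at 0–4, 4–8, 8–12 and 12–24 h, assayed by LC-MS/MS (LLOQ 25 ng/mL). Amount excreted = sum over intervals of concentration × urine volume. Renal clearance = amount excreted ÷ plasma AUCtau (12-h dosing interval, non-compartmental).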"}, "JAK2": {"system": "JAK2", "conditions": "read-out: half maximal inhibitory concentration, JAK2; cited from earlier work"}, "JAK1": {"system": "JAK1", "conditions": "read-out: half maximal inhibitory concentration, JAK1; cited from earlier work"}, "JAK3": {"system": "JAK3", "conditions": "read-out: half maximal inhibitory concentration, JAK3; cited from earlier work"}, "[2]": {"conditions": "p.o. administration; ref data not published; cited from earlier work"}, "[3]": {"assay": "Plasma pharmacokinetics after topical application, QBX1‐2 study", "format": "in vivo, human", "method_in_brief": "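Japanese healthy male volunteers or adult atopic dermatitis patients; 5 g ointment to back skin or eczematous areas, either once (removed at 24 h) or twice daily at 12-h intervals for 7 days. Plasma at 0–48 h after single dose; repeated dosing on days 1 and 7 at 0–24 h after morning dose, plus day-4 trough. LC-MS/MS, LLOQ 1 ng/mL (below set to zero); non-compartmental. Tmax as median.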"}}, "note": "Values joined by “and” are separate entries in the source; they are usually repeats but may differ in a detail not shown here. Identical values can stand only once."}
{"smiles": "C[C@H]1CN(C(=O)CC#N)[C@]12CCN(c1ncnc3[nH]ccc13)C2", "note": "[JTE‐052]", "values": [{"measurement": "IC50", "setting": "Tyk2", "value": "[…]"}, {"measurement": "CL renal", "setting": "[1]; human, urine and plasma, topical, 5 g of 3% ointment twice daily", "value": 330, "unit": "mL/min"}, {"measurement": "fe (fraction excreted into urine to the applied dose)", "setting": "[1]; part 1, healthy volunteers, single application of 3% JTE‐052 ointment, 0–48‐h interval, n = 6", "value": "0.016% and 0.016 ± 0.007%"}, {"measurement": "fe (fraction excreted into urine to the applied dose)", "setting": "[1]; part 2, AD patients, single application of 1% JTE‐052 ointment, 0–48‐h interval, n = 6", "value": "0.382% and 0.382 ± 0.341%"}, {"measurement": "fe (fraction excreted into urine to the applied dose)", "setting": "[1]; part 2, AD patients, single application of 3% JTE‐052 ointment, 0–48‐h interval, n = 5", "value": "0.406% and 0.406 ± 0.508%"}, {"measurement": "fe (fraction excreted into urine to the applied dose)", "setting": "[1]; part 3, AD patients, repeated application of 1% JTE‐052 ointment, day 7 after the morning application, 0–12‐h interval, n = 8", "value": "0.191% and 0.191 ± 0.174%"}, {"measurement": "fe (fraction excreted into urine to the applied dose)", "setting": "[1]; part 3, AD patients, repeated application of 3% JTE‐052 ointment, day 7 after the morning application, 0–12‐h interval, n = 7", "value": "0.289% and 0.289 ± 0.136%"}, {"measurement": "IC50", "setting": "JAK2", "value": "[…]"}, {"measurement": "IC50", "setting": "JAK1", "value": "[…]"}, {"measurement": "IC50", "setting": "JAK3", "value": "[…]"}, {"measurement": "half‐life", "setting": "[2]", "value": "~ 4 h"}, {"measurement": "AUC(0-t)", "setting": "[3]; human, plasma, topical, 5 g of 3% ointment", "value": 77, "unit": "ng·h/mL"}, {"measurement": "Tmax", "setting": "[3]; human, plasma, topical, 5 g of 3% ointment twice daily", "value": 4, "unit": "h"}, {"measurement": "JTE‐052 plasma concentrations", "setting": "[3]; part 2, AD patients, single application of 1% JTE‐052 ointment, all subjects (n = 6)", "value": "[…]"}, {"measurement": "JTE‐052 plasma concentrations", "setting": "[3]; part 3, AD patients, repeated application of 1% JTE‐052 ointment twice daily for 7 days (n = 8)", "value": "[…]"}, {"measurement": "JTE‐052 plasma concentrations", "setting": "[3]; part 3, AD patients, repeated application of 3% JTE‐052 ointment twice daily for 7 days (n = 7), considering trough samples", "value": "[…]"}]}
